From ChEMBL document CHEMBL1145845, “Acetogenins as selective inhibitors of the human ovarian 1A9 tumor cell line” (2003)
Converted amounts (≈) assume the structure as drawn. The source made the active and inactive calls.

Assays:
KB [1] = experiment: Effective dose required for inhibitory activity against KB-VIN human tumor cell line.; format: functional; settings: read-out: ED50 (the source's name)
In short: (§1)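 Human tumor lines were grown in RPMI-1640 with 25 mM HEPES, 0.25% sodium bicarbonate, 10% FBS and 100 µg/mL kanamycin. KB-VIN is a vincristine-resistant KB subline, and PTX10 is a 1A9 subline with mutated β-tubulin. Trypsinized cells (1500–7500/well) got compound from DMSO stock for 3 days continuous. Cells were fixed with cold 50% TCA, stained with 0.4% SRB, and read at 562 nm. ED50 is the 50% growth-reduction concentration; not active means ≤5% inhibition at the top concentration.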

1A9 = experiment: Effective dose required for inhibitory activity against 1A9 human tumor cell line.; format: functional; settings: read-out: ED50 (the source's name); in short: as §1
1A9/ptx-10 [2] = experiment: Effective dose required for inhibitory activity against PTX10 human tumor cell line; format: functional; settings: read-out: ED50 (the source's name); in short: as §1
SK-MEL-2 [3] = experiment: Effective dose required for inhibitory activity against SK-MEL-2 human tumor cell line.; format: functional; settings: read-out: ED50 (the source's name); in short: as §1
PC-3 = experiment: Effective dose required for inhibitory activity against PC-3 human tumor cell line.; format: functional; settings: read-out: ED50 (the source's name); in short: as §1
MCF7 [4] = experiment: Effective dose required for inhibitory activity against MCF-7 human tumor cell line.; format: functional; settings: read-out: ED50 (the source's name); in short: as §1
HCT-8 = experiment: Effective dose required for inhibitory activity against HCT-8 human tumor cell line.; format: functional; settings: read-out: ED50 (the source's name); in short: as §1
HOS [5] = experiment: Effective dose required for inhibitory activity against HOS human tumor cell line.; format: functional; settings: read-out: ED50 (the source's name); in short: as §1
CAKI-1 [6] = experiment: Effective dose required for inhibitory activity against CAK1 human tumor cell line; format: functional; settings: read-out: ED50 (the source's name); in short: as §1
KB [7] = experiment: Effective dose required for inhibitory activity against KB human tumor cell line.; format: functional; settings: read-out: ED50 (the source's name); in short: as §1
A549 = experiment: Effective dose required for inhibitory activity against A549 human tumor cell line.; format: functional; settings: read-out: ED50 (the source's name); in short: as §1
1A9/ptx-10 [8] = experiment: Percent inhibition against PTX10 human tumor cell line at >10 ug/mL; format: functional
HOS [9] = experiment: Effective dose required for inhibitory activity against HOS human tumor cell line; Not active; format: functional, cell-based; in short: as §1
MCF7 [10] = experiment: Percent inhibition against MCF-7 human tumor cell line at <5 ug/mL; format: functional
SK-MEL-2 [11] = experiment: Effective dose required for inhibitory activity against SK-MEL-2 human tumor cell line; Not active; format: functional, cell-based; in short: as §1
CAKI-1 [12] = experiment: Effective dose required for inhibitory activity against CAK1 human tumor cell line; Not active; format: functional, cell-based; in short: as §1

SMILES	EC50 (KB [1]) [µg/mL]	EC50 (1A9) [ng/mL]	EC50 (1A9/ptx-10 [2]) [µg/mL]	EC50 (SK-MEL-2 [3]) [µg/mL]	EC50 (PC-3) [µg/mL]	EC50 (MCF7 [4]) [µg/mL]	EC50 (HCT-8) [µg/mL]	EC50 (HOS [5]) [µg/mL]	EC50 (CAKI-1 [6]) [µg/mL]	EC50 (KB [7]) [µg/mL]	EC50 (A549) [µg/mL]	Inhibition (1A9/ptx-10 [8]) [%]	NA (HOS [9])	Inhibition (MCF7 [10]) [%]	NA (SK-MEL-2 [11])	NA (CAKI-1 [12])
CCCCCC(O)C(O)CCCCCC[C@@H](O)[C@H]1CC[C@H](CCCCCCCCCC[C@@H](O)CC2=C[C@H](C)OC2=O)O1 (stereo not given in full) [MURICIN A]	15 (≈ 25.1 µM)	330 (≈ 0.553 µM)	8.2 (≈ 13.7 µM)	18 (≈ 30.2 µM)	14.1 (≈ 23.6 µM)	6 (≈ 10.1 µM)	15 (≈ 25.1 µM)	18.4 (≈ 30.8 µM)	> 20	12.8 (≈ 21.4 µM)	16.8 (≈ 28.1 µM)	–	–	–	–	–
CCCCCCCCCCCCCC[C@@H](O)[C@H]1CC[C@H]([C@H](O)CCCCC(O)CCCCCC(O)CC2=C[C@H](C)OC2=O)O1 (stereo not given in full)	13.3 (≈ 21.3 µM)	500 (≈ 0.8 µM)	7.2 (≈ 11.5 µM)	15 (≈ 24 µM)	12.2 (≈ 19.5 µM)	5.6 (≈ 8.96 µM)	12.7 (≈ 20.3 µM)	13.6 (≈ 21.8 µM)	16 (≈ 25.6 µM)	9 (≈ 14.4 µM)	11.5 (≈ 18.4 µM)	–	–	–	–	–
CCCCC(O)C(O)C/C=C\CC[C@H](O)[C@@H]1CC[C@@H](CCCCCCCCCCCC[C@H](O)CC2=C[C@H](C)OC2=O)O1 (stereo not given in full)	> 20	870 (≈ 1.46 µM)	–	> 20	> 20	14.3 (≈ 24 µM)	> 20	–	> 20	> 20	> 20	25	inactive	–	–	–
CCCCCCCCCCCC[C@@H](O)[C@H]1CC[C@H]([C@H](O)CCCC[C@H](O)CCCCC[C@@H](O)CC2=CC(C)OC2=O)O1 (stereo not given in full) [ANNONACIN]	10.3 (≈ 17.3 µM)	70 (≈ 0.117 µM)	6 (≈ 10.1 µM)	13.8 (≈ 23.1 µM)	8.2 (≈ 13.7 µM)	–	7.9 (≈ 13.2 µM)	8.2 (≈ 13.7 µM)	9.8 (≈ 16.4 µM)	7.5 (≈ 12.6 µM)	7.8 (≈ 13.1 µM)	–	–	62	–	–
CCCCCCCCCCCCC(O)C(O)CCC(O)[C@H]1CC[C@H](CCCCCCC[C@@H](O)CC2=C[C@H](C)OC2=O)O1 (stereo not given in full)	> 20	70 (≈ 0.117 µM)	–	> 20	> 20	11.5 (≈ 19.3 µM)	> 20	> 20	> 20	> 20	> 20	37	–	–	–	–
CCCCCCCC(O)C(O)CCCC[C@@H](O)[C@H]1CC[C@H](CCCCCCCCCCCCC2=C[C@H](C)OC2=O)O1 (stereo not given in full)	> 20	770 (≈ 1.33 µM)	–	17.5 (≈ 30.1 µM)	17.5 (≈ 30.1 µM)	10.5 (≈ 18.1 µM)	> 20	> 20	> 20	15.1 (≈ 26 µM)	> 20	37	–	–	–	–
CCCCCC[C@H](O)CCC[C@H](O)[C@H]1CC[C@H]([C@H]2CC[C@H]([C@H](O)CCCCCCCCCCCCC3=C[C@H](C)OC3=O)O2)O1 [SQUAMOCIN]	12 (≈ 19.3 µM)	0.32 (≈ 0.000514 µM)	7 (≈ 11.2 µM)	16.5 (≈ 26.5 µM)	11.1 (≈ 17.8 µM)	6 (≈ 9.63 µM)	9.8 (≈ 15.7 µM)	8.5 (≈ 13.6 µM)	13.5 (≈ 21.7 µM)	8.1 (≈ 13 µM)	9.3 (≈ 14.9 µM)	–	–	–	–	–
CCCCCCCCCCCC[C@@H](O)[C@H]1CC[C@@H]([C@@H](O)CCCCCCC(O)CCCCC[C@@H](O)CC2=C[C@H](C)OC2=O)O1 (stereo not given in full)	14 (≈ 22.4 µM)	80 (≈ 0.128 µM)	8.7 (≈ 13.9 µM)	15.1 (≈ 24.2 µM)	14 (≈ 22.4 µM)	6.6 (≈ 10.6 µM)	15 (≈ 24 µM)	15 (≈ 24 µM)	17.3 (≈ 27.7 µM)	10.8 (≈ 17.3 µM)	14.5 (≈ 23.2 µM)	–	–	–	–	–
CCCCCC[C@@H](O)CCC[C@H](O)[C@@H]1CC[C@@H]([C@H](O)CC[C@@H](O)[C@@H]2CC[C@@H](CCCCCCCCCC3=C[C@@H](C)OC3=O)O2)O1 [Squamostatin-A]	> 20	8.7 (≈ 0.0136 µM)	–	–	> 20	8 (≈ 12.5 µM)	> 20	> 20	> 20	> 20	> 20	40	–	–	inactive	–
CCCCCCCCCCCCCCCCCC1OC1C1OC1CCCCCCCCC1=C[C@H](C)OC1=O (stereo not given in full)	> 20	8800 (≈ 16.5 µM)	–	> 20	> 20	> 20	> 20	> 20	–	> 20	> 20	15	–	–	–	inactive
CCCCCCCC/C=C\CC[C@H](O)[C@@H]1CC[C@@H]([C@H](O)CCCCC(O)CCCCCC(O)CC2=C[C@H](C)OC2=O)O1 (stereo not given in full)	17.5 (≈ 29.4 µM)	930 (≈ 1.56 µM)	–	17 (≈ 28.6 µM)	15.3 (≈ 25.7 µM)	7.6 (≈ 12.8 µM)	14.4 (≈ 24.2 µM)	17 (≈ 28.6 µM)	19 (≈ 31.9 µM)	13 (≈ 21.9 µM)	17 (≈ 28.6 µM)	40	–	–	–	–
CCCCCCCCCCCC[C@@H](O)[C@H]1CC[C@H]([C@H](O)CCCCC(=O)CCCCCCCC2=C[C@H](C)OC2=O)O1	> 20	760 (≈ 1.31 µM)	–	> 20	> 20	9.5 (≈ 16.4 µM)	> 20	–	–	> 20	> 20	31	inactive	–	–	inactive
CC(=O)O[C@H]1C(=O)[C@@]2(C)[C@H]([C@H](OC(=O)c3ccccc3)[C@]3(O)C[C@H](OC(=O)[C@H](O)[C@@H](NC(=O)c4ccccc4)c4ccccc4)C(C)=C1C3(C)C)[C@]1(OC(C)=O)CO[C@@H]1C[C@@H]2O [PACLITAXEL]	–	2 (≈ 0.00234 µM)	0.041 (≈ 0.048 µM)	–	–	–	0.011 (≈ 0.0129 µM)	–	–	0.001 (≈ 0.00117 µM)	0.005 (≈ 0.00586 µM)	–	–	–	–	–
CCCCCCCCCC[C@H](O)[C@H]1CC[C@H]([C@H]2CC[C@H]([C@H](O)CCCCCCCC[C@@H](O)CC3=C[C@H](C)OC3=O)O2)O1 [MOLVIZARIN]	13.9 (≈ 23.4 µM)	0.005 (≈ 8.41e-06 µM)	8.7 (≈ 14.6 µM)	16.4 (≈ 27.6 µM)	12.9 (≈ 21.7 µM)	7.7 (≈ 12.9 µM)	14.9 (≈ 25 µM)	9.9 (≈ 16.6 µM)	16.4 (≈ 27.6 µM)	10 (≈ 16.8 µM)	12.9 (≈ 21.7 µM)	–	–	–	–	–
CCCCCC(O)C(O)CCCCCC[C@H](O)[C@@H]1CC[C@H](CCCCCCCCCC[C@H](O)CC2=C[C@H](C)OC2=O)O1 (stereo not given in full) [MURICIN B]	> 20	520 (≈ 0.871 µM)	–	> 20	> 20	15.5 (≈ 26 µM)	> 20	> 20	–	> 20	> 20	26	–	–	–	inactive
CCCCCCCCCCCC[C@H](O)[C@@H]1CC[C@@H]([C@@H](O)CCCCC(=O)CCCCCC2CC(CC(C)=O)C(=O)O2)O1 (stereo not given in full) [ISOANNONACINONE]	> 20	2200 (≈ 3.7 µM)	–	–	> 20	> 20	> 20	–	–	> 20	> 20	19	inactive	–	inactive	inactive
CCCCCCCCCCCC[C@@H](O)[C@H]1CC[C@H]([C@H](O)CCCCC(=O)CCCCC[C@@H](O)CC2=C[C@H](C)OC2=O)O1 [ANNONACINONE]	> 20	740 (≈ 1.24 µM)	–	> 20	> 20	11.5 (≈ 19.3 µM)	> 20	> 20	> 20	18.3 (≈ 30.8 µM)	> 20	36	–	–	–	–
CCCCCCCC(O)C(O)CC[C@H](O)[C@@H]1CC[C@@H](CCCCCCCCCC[C@H](O)CC2=C[C@H](C)OC2=O)O1 (stereo not given in full)	> 20	680 (≈ 1.2 µM)	–	> 20	> 20	15.5 (≈ 27.2 µM)	> 20	> 20	> 20	18 (≈ 31.6 µM)	> 20	27	–	–	–	–
CCCCCCCCCCCCCC[C@@H](O)[C@H]1CC[C@H]([C@H](O)CCC(O)CCCCCCCC2=C[C@H](C)OC2=O)O1 (stereo not given in full)	> 20	810 (≈ 1.39 µM)	–	> 20	16.8 (≈ 28.9 µM)	9 (≈ 15.5 µM)	20 (≈ 34.4 µM)	> 20	> 20	17.3 (≈ 29.8 µM)	20 (≈ 34.4 µM)	43	–	–	–	–
CCCCCCCCC[C@H](O)[C@@H]1CC[C@@H]([C@@H]2CC[C@@H](CCCCCCCCCC[C@H](O)CC3=C[C@H](C)OC3=O)O2)O1	> 20	1930 (≈ 3.33 µM)	–	15.3 (≈ 26.4 µM)	14.5 (≈ 25 µM)	7.6 (≈ 13.1 µM)	13.8 (≈ 23.8 µM)	16 (≈ 27.6 µM)	17.8 (≈ 30.7 µM)	13.5 (≈ 23.3 µM)	17.2 (≈ 29.7 µM)	30	–	–	–	–
CCCCCCCCCCCC[C@@H](O)[C@H]1CC[C@@H]([C@@H](O)CCCCC(=O)CCCCCCCC2=C[C@H](C)OC2=O)O1 [COROSSOLONE]	> 20	820 (≈ 1.42 µM)	–	18.8 (≈ 32.5 µM)	13.5 (≈ 23.3 µM)	7.9 (≈ 13.6 µM)	> 20	> 20	> 20	18 (≈ 31.1 µM)	19 (≈ 32.8 µM)	37	–	–	–	–
